The source made the active and inactive calls. No cut-off for these calls is given here.
What was measured:
[1] = biological target: BMP-2-inducible protein kinase (Homo sapiens) (UniProt Q9NSY1); test: Inhibition of BIKE (unknown origin) assessed as residual enzyme activity at 10 uM by Ambit kinase binding assay relative to control
[2] = biological target: Serine/threonine-protein kinase pim-1 (Homo sapiens) (UniProt P11309); test: Inhibition of PIM1 (unknown origin) assessed as residual enzyme activity at 10 uM by Ambit kinase binding assay relative to control
[3] = biological target: Bone morphogenetic protein receptor type-2 (Homo sapiens) (UniProt Q13873); test: Inhibition of BMPR2 (unknown origin) assessed as residual enzyme activity at 10 uM by Ambit kinase binding assay relative to control
[4] = biological target: Inhibitor of nuclear factor kappa-B kinase subunit alpha (Homo sapiens) (UniProt O15111); test: Inhibition of IKK-alpha (unknown origin) assessed as residual enzyme activity at 10 uM by Ambit kinase binding assay relative to control
[5] = biological target: Serine/threonine-protein kinase 38-like (Homo sapiens) (UniProt Q9Y2H1); test: Inhibition of NDR2 (unknown origin) assessed as residual enzyme activity at 10 uM by Ambit kinase binding assay relative to control
[6] = biological target: SRSF protein kinase 3 (Homo sapiens) (UniProt Q9UPE1); test: Inhibition of SRPK3 (unknown origin) assessed as residual enzyme activity at 10 uM by Ambit kinase binding assay relative to control
[7] = biological target: Ribosomal protein S6 kinase alpha-1 (Homo sapiens) (UniProt Q15418); test: Inhibition of RPS6KA1 kinase domain 2 (unknown origin) assessed as residual enzyme activity at 10 uM by Ambit kinase binding assay relative to control
[8] = biological target: Ankyrin repeat and protein kinase domain-containing protein 1 (Homo sapiens) (UniProt Q8NFD2); test: Inhibition of ANKK1 (unknown origin) assessed as residual enzyme activity at 10 uM by Ambit kinase binding assay relative to control
[9] = biological target: Serine/threonine-protein kinase RIO1 (Homo sapiens) (UniProt Q9BRS2); test: Inhibition of RIOK1 (unknown origin) assessed as residual enzyme activity at 10 uM by Ambit kinase binding assay relative to control
[10] = tested on: HeLa S3; test: Reversal of nocodazole-induced mitotic arrest in human HeLa S3 cells expressing histone H2B-GFP assessed as nuclear envelope reassembly at 10 uM measured for 20 to 60 mins by immunofluorescence analysis; format: functional, cell-based; details: time 20-60 min
[11] = tested on: HCT-116; test: Cytotoxicity against human HCT-116 cells assessed as loss of cell viability at 5 to 10 uM incubated for 10 days by crystal violet staining based assay; format: functional; details: dose 5-10 µM, time 10.0 day
Summary of the method: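 Colony outgrowth: cells plated at 200 cells per 60-mm dish, exposed to compound or DMSO vehicle and stained with crystal violet after 10 days. HCT116 grown in McCoy's 5A; A549 and HeLa in DMEM; hTERT-RPE1 in DMEM/F-12. All media had 10% FBS and penicillin/streptomycin, 37°C, 5% CO2. Quantified from 3 independent experiments, mean + SD, Student's t test.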

[12] = tested on: HCT-116; test: Antiproliferative activity against human HCT-116 with BAX-/- cells at 10 uM incubated for 4 days by Syto60 staining based assay; format: functional, cell-based; details: time 4.0 day
Summary of the method: (§1)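 Proliferation read by Syto60 nucleic acid stain fluorescence (excitation 635 nm, emission 695 nm) after treatment for up to 96 h. Each time point normalized to its DMSO control. Mean ± SD from 4 independent experiments. Cells kept at 37°C, 5% CO2 in 10% FBS-supplemented medium.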

[13] = tested on: A549; test: Antiproliferative activity against human A549 cells at 10 uM incubated for 4 days by Syto60 staining based assay; format: functional, cell-based; details: time 4.0 day
[14] = tested on: HCT-116; test: Induction of apoptosis in human HCT-116 cells assessed as increase in cleaved PARP level at 5 to 10 uM measured for 24 to 48 hrs in presence of Z-VAD-FMK by immunoblot analysis; format: functional, cell-based; details: dose 5-10 µM, time 24-48 hrs
[15] = biological target: Activated CDC42 kinase 1 (Homo sapiens, UniProt Q07912); test: Binding affinity to TNK2 (unknown origin) assessed as dissociation constant by Ambit kinase binding assay
[16] = biological target: Insulin receptor (Homo sapiens, UniProt P06213); test: Binding affinity to INSR (unknown origin) assessed as dissociation constant by Ambit kinase binding assay
[17] = tested on: U2OS; test: Reversal of s-trityl cysteine-induced mitotic arrest in human U2OS cells assessed as accumulation of 4N phosphorylated Histone H3-negative cells incubated for 16 hrs by flow cytometry; format: functional, cell-based; details: dose 5-10 µM
[18] = tested on: U2OS; test: Initiation of anaphase in human U2OS cells expressing histone H2B-GFP at 10 uM measured for 20 mins by fluorescence time-lapse microscopy (reference value: 10 %); format: functional
Summary of the method: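 U2OS H2B-GFP cells were given DMSO or inhibitor and imaged by fluorescence time-lapse at 37°C, 5% CO₂, one frame every 2 min. NEBD-to-anaphase time was scored for 100 cells per population and plotted as cumulative percentage initiating anaphase.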

[19] = biological target: Dual specificity protein kinase CLK1 (Homo sapiens, UniProt P49759); test: Inhibition of CLK1 (unknown origin) assessed as residual enzyme activity at 10 uM by Ambit kinase binding assay relative to control
[20] = tested on: UTRM10; test: Effect on centrosome overduplication in hydroxyurea-treated UTRM10 cells (unknown origin) at 10 to 25 uM incubated for 48 hrs by centrin staining based analysis; details: dose 10-25 µM
[21] = tested on: U2OS; test: Reversal of nocodazole-induced mitotic arrest in human U2OS cells assessed as accumulation of 4N phosphorylated Histone H3-negative cells incubated for 16 hrs by flow cytometry; format: functional, cell-based; details: dose 5-10 µM
[22] = tested on: HeLa; test: Antiproliferative activity against human HeLa cells at 10 uM incubated for 4 days by Syto60 staining based assay; format: functional, cell-based; details: time 4.0 day; summary of the method: as §1
[23] = Inhibition of Mps1 in nocodazole-treated Potoroo PTK2 cells expressing EyFP-tagged human Mad2 assessed as decrease in Mad2 recruitment to kinetochore at 10 uM incubated for 1 hr by fluorescence based imaging analysis relative to nocodazole; set-up: species or system Pt K2; details: Potorous tridactylus
Summary of the method: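 PtK2 (male Potorous tridactylus kidney) cells stably expressing human Mad2-EYFP, cultured in Advanced MEM with 2% FBS. Cells were pretreated 1 h with 10 μM inhibitor or DMSO, then given DMSO or nocodazole (200 ng·ml⁻¹). Time-lapse imaging ran at 37°C from NEBD. Kinetochore Mad2-EYFP density was background-corrected and normalized. N=20–29 cells; 95% CI; Student's t test.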

[24] = tested on: U2OS; test: Induction of premature entry into anaphase in thymidine-treated human U2OS cells expressing H2B-GFP and Plk4 overexpression measured for 30 mins by time lapse imaging analysis relative to control; format: functional; details: 0.5 h
Summary of the method: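 Doxycycline-inducible Plk4 U2OS cells expressing H2B-GFP were blocked with thymidine for 18 hrs and released into doxycycline (2 μg·ml⁻¹) for 10 hrs. A second 18-hr thymidine block followed, then release for 6 hrs before 5 μM inhibitor, with or without Plk4 induction. Cells were imaged by time-lapse at 37°C, 5% CO₂, timed from NEBD, and bipolar versus multipolar anaphases were scored. Values are mean ± SD of 3 independent experiments.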

[25] = biological target: Mitogen-activated protein kinase 1 (Homo sapiens, UniProt P28482); test: Inhibition of ERK2 (unknown origin) assessed as residual enzyme activity at 10 uM by Ambit kinase binding assay relative to control

Activated CDC42 kinase 1, sequence (Q07912 whole entry): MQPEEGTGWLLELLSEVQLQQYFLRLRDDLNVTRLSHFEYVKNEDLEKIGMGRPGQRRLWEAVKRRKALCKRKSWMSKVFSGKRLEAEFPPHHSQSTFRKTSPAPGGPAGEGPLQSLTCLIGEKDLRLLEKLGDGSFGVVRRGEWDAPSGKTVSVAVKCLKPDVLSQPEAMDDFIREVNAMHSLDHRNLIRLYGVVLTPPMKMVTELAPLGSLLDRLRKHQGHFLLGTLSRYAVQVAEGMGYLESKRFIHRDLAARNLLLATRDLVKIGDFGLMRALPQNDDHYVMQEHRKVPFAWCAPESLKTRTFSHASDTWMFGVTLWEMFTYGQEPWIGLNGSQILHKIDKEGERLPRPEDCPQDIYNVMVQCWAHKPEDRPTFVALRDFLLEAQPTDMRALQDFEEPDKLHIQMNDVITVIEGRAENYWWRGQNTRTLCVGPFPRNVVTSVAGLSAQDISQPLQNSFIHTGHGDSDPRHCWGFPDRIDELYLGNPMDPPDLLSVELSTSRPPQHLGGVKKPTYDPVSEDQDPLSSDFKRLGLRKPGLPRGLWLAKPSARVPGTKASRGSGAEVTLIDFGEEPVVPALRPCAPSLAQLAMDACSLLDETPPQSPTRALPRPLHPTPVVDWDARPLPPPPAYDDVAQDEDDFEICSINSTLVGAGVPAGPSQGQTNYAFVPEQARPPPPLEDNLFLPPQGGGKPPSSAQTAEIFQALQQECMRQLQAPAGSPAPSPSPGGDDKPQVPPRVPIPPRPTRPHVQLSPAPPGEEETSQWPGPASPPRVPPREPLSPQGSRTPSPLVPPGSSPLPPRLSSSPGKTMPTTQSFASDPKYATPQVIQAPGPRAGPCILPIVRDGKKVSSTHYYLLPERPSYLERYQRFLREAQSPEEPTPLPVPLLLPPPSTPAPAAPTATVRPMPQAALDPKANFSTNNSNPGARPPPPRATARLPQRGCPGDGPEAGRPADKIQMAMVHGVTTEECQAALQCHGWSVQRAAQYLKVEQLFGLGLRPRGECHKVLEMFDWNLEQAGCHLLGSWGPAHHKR
Ankyrin repeat and protein kinase domain-containing protein 1 (Homo sapiens), sequence (Q8NFD2 whole entry, the tested form may be a part): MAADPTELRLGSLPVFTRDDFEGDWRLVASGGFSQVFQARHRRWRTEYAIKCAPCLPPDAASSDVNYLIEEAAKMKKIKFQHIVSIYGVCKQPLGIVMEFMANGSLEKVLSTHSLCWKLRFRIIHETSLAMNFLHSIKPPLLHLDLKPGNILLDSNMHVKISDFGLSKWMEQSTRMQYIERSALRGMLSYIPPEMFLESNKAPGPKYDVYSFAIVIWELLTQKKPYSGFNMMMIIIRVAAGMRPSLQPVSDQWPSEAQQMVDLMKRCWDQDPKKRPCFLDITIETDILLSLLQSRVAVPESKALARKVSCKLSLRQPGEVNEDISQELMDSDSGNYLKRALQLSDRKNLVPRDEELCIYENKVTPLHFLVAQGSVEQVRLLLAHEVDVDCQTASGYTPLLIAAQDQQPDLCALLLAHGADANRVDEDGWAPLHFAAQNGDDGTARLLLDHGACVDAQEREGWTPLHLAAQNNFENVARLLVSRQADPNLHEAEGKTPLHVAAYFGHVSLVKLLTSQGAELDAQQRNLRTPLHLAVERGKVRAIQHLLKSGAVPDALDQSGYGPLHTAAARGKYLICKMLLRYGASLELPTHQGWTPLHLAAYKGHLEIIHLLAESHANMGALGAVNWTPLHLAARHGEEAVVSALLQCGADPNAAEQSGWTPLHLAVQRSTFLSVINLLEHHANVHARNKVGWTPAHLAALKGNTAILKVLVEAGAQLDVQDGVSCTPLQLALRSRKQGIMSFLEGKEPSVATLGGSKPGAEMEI
SRSF protein kinase 3 (Homo sapiens), sequence (Q9UPE1 whole entry, the tested form may be a part): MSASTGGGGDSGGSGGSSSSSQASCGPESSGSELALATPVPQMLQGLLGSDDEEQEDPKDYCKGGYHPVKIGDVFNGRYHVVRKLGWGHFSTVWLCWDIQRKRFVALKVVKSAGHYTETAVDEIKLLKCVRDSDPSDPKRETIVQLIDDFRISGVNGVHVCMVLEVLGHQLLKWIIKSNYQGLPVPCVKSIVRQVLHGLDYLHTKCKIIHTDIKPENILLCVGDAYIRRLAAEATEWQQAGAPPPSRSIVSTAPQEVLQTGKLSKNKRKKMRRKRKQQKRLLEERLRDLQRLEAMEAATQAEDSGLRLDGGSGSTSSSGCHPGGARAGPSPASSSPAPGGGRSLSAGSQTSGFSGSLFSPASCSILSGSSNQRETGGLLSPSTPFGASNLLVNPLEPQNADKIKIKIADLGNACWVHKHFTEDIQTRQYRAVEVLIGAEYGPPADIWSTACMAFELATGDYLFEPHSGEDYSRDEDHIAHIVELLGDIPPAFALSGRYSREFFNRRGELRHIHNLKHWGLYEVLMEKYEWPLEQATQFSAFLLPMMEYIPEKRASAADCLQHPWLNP
Bone morphogenetic protein receptor type-2 (Homo sapiens), sequence (Q13873 whole entry): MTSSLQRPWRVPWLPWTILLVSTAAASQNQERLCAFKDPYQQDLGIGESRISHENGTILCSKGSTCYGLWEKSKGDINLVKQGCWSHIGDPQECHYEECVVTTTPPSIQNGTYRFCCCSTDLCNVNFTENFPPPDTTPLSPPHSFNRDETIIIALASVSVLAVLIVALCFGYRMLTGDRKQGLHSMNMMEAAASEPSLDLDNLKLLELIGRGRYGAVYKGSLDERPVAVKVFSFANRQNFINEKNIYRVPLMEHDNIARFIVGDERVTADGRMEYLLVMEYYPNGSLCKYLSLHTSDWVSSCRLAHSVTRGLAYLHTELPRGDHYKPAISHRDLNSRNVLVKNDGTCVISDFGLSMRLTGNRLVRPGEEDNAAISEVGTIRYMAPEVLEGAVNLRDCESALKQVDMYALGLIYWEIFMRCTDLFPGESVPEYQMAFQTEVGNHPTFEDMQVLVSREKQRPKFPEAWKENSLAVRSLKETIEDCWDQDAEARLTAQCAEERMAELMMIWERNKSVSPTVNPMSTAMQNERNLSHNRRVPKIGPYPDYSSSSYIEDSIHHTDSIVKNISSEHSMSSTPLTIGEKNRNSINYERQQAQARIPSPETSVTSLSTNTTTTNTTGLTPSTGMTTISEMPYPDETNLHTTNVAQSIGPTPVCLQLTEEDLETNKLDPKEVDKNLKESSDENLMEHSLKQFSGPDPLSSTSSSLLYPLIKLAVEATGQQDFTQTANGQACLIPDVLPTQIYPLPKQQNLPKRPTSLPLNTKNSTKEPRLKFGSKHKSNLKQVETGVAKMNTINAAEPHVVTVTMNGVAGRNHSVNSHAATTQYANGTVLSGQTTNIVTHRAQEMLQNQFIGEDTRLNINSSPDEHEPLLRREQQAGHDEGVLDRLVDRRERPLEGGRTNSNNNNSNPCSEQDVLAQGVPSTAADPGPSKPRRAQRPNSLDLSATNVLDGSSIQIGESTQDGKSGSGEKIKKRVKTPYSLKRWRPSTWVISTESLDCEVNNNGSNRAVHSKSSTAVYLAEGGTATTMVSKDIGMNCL
Serine/threonine-protein kinase RIO1 (Homo sapiens), sequence (Q9BRS2 whole entry): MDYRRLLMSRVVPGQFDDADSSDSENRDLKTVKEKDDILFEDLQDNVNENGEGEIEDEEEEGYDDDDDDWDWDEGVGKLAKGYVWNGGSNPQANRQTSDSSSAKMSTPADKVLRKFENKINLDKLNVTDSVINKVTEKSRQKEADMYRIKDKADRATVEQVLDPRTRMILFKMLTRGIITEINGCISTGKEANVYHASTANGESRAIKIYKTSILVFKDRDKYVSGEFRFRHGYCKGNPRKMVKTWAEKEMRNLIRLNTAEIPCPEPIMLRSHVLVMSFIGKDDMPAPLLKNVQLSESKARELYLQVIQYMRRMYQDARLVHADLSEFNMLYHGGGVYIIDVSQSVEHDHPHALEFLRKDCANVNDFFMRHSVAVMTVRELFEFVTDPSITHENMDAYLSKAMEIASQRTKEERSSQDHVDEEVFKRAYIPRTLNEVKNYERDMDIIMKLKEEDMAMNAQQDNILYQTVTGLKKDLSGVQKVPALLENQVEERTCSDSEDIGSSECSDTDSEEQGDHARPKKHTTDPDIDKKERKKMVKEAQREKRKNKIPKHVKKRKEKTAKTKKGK
Serine/threonine-protein kinase 38-like (Homo sapiens), sequence (Q9Y2H1 2-464 limits assumed): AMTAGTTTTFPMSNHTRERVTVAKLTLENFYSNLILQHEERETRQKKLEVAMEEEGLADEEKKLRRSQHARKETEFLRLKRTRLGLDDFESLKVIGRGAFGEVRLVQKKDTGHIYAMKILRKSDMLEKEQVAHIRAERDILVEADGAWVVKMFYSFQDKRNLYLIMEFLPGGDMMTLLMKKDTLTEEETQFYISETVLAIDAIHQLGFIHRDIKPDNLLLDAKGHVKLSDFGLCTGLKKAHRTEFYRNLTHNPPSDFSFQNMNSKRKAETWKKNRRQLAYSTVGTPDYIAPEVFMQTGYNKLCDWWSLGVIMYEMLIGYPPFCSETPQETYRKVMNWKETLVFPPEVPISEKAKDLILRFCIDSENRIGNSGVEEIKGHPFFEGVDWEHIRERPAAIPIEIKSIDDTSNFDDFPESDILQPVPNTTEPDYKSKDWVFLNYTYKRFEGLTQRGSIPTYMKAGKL
Dual specificity protein kinase CLK1, sequence (P49759 whole entry, looked up): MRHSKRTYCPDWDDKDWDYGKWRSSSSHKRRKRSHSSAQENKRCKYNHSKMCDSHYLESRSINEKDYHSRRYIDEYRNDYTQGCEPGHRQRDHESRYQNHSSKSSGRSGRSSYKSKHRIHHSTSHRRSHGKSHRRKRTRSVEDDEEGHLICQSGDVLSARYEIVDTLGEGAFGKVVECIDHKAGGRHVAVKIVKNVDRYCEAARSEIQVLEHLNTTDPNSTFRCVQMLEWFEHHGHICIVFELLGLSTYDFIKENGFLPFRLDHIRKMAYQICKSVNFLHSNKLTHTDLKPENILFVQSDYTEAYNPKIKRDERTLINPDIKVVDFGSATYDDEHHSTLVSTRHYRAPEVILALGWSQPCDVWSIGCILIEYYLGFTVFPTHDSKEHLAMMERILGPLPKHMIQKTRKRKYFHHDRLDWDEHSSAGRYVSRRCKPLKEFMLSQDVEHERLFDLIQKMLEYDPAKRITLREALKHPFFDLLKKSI

Structure (SMILES): O=C1c2ccccc2-c2n[nH]c3cccc1c23
- Activity [1]: 0.6%
- Activity [2]: 24%
- Activity [3]: 15%
- Activity [4]: 0.1%
- Activity [5]: 28%
- Activity [6]: 32%
- Activity [7]: 3.8%
- Activity [8]: 0.95%
- Activity [9]: 10%

Structure (SMILES): COc1cc(N2CCC(O)CC2)ccc1Nc1cc(Nc2ccccc2S(=O)(=O)C(C)C)c2cc[nH]c2n1
- Activity [10]: Active
- Activity [11]: Active
- Activity [12]: Active
- Activity [13]: Active
- Activity [14]: inactive
- Kd [15]: 3.1 µM
- Kd [16]: 0.47 µM
- Activity [17]: Dose-Dependent Effect
- Activity [18]: ~100%
- Activity [19]: 17%
- Activity [20]: inactive
- Activity [21]: Dose-Dependent Effect
- Activity [22]: Active
- inhibition at 10 µM [23]: 70%
- Activity [24]: ~60%
- Activity [25]: 6%

From ChEMBL document CHEMBL5705891, “Small-molecule kinase inhibitors provide insight into Mps1 cell cycle function” (Nat Chem Biol, 2010)
